Assay results from ChEMBL document CHEMBL1926638, “Anti-cancer activity of 5-O-alkyl 1,4-imino-1,4-dideoxyribitols” (Bioorg Med Chem, 2011).
One block for each molecule: values may come before it. Calls of active or inactive are those of the source. The calls are words filed in the database; no cut-off is given here.

Tests used:
Jurkat [1] = assay: Induction of apoptosis in human Jurkat cells assessed as cell death at 10 uM by annexin V-7AAD double staining based flow cytometric analysis; type: functional; details: TDE = time-dependent effect
Method in brief: (§1)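 JURKAT cells treated with compound. Apoptosis quantified by annexin-V/7-AAD staining and flow cytometry: early apoptotic = annexin V+7AAD−, late = annexin V+7AAD+. At 10 µM, a time course of cell death was also run.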

SK-BR-3 [2] = assay: Cytotoxicity against human SKBR3 cells after 72 hrs by MTS assay; type: functional, cell-based
Method in brief: (§2)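 SKBR3 (HER2+ breast cancer) cells exposed to compound for 72 h; number of metabolically active cells read by MTS tetrazolium reduction. Values are means of duplicate wells.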

SK-BR-3 [3] = assay: Cytotoxicity against human SKBR3 cells assessed as cell death at 6.25 uM after 72 hrs by MTS assay; type: functional, cell-based
Jurkat [4] = assay: Induction of apoptosis in human Jurkat cells assessed as cell death at 10 uM after 24 hrs by annexin V-7AAD double staining based flow cytometric analysis; type: functional
Method in brief: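 Jurkat T-ALL cells exposed to 10 µM for 24 h (time-course series). Apoptosis quantified by annexin V and 7-AAD staining with flow cytometry. Early apoptotic = annexin V+/7AAD−, late apoptotic = annexin V+/7AAD+. Viability monitored in parallel by trypan blue exclusion. Values given as percent cell death.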

Jurkat [5] = assay: Induction of apoptosis in human Jurkat cells assessed as late apoptotic cells at 10 uM after 24 hrs by annexin V-7AAD double staining based flow cytometric analysis; type: functional; method in brief: as §1
Jurkat [6] = assay: Induction of apoptosis in human Jurkat cells assessed as early apoptotic cells at 10 uM after 24 hrs by annexin V based flow cytometric analysis; type: functional; method in brief: as §1
[7] = Induction of apoptosis in human CD34-positive and CD38-deficient hematopoietic progenitor cells assessed as cell death at 10 uM after 24 hrs by annexin V-7AAD double staining based flow cytometric analysis
[8] = Induction of apoptosis in human CD34-positive and CD38-deficient hematopoietic progenitor cells assessed as late apoptotic cells at 10 uM after 24 hrs by annexin V-7AAD double staining based flow cytometric analysis
[9] = Induction of apoptosis in human CD34-positive and CD38-deficient hematopoietic progenitor cells assessed as early apoptotic cells at 10 uM after 24 hrs by annexin V based flow cytometric analysis
SK-BR-3 [10] = assay: Cell cycle arrest in human SKBR3 cells assessed as accumulation in G0/G1 phase after 24 hrs by FITC-conjugated annexin-V propidium iodide based flow cytometric analysis; type: functional
Method in brief: (§3)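 SKBR3 cells treated with compound, then cell-cycle distribution examined (G0/G1 and S fractions); at higher concentrations DNA fragmentation and hypodiploid nuclei scored. Described as preliminary assays.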

SK-BR-3 [11] = assay: Cell cycle arrest in human SKBR3 cells assessed as reduction in S phase after 24 hrs by FITC-conjugated annexin-V propidium iodide based flow cytometric analysis; type: functional; method in brief: as §3
SK-BR-3 [12] = assay: Induction of apoptosis in human SKBR3 cells assessed as DNA fragmentation after 24 hrs by annexin-V propidium iodide based flow cytometric analysis; type: functional, cell-based; method in brief: as §3
SK-BR-3 [13] = assay: Induction of apoptosis in human SKBR3 cells assessed as hypodiploid cell nuclei appearance after 24 hrs by annexin-V propidium iodide based flow cytometric analysis; type: functional; method in brief: as §3
SK-BR-3 [14] = assay: Cytotoxicity in human SKBR3 cells assessed as increase in intracellular vacuolization after 6 to 12 hrs; type: functional, cell-based
[15] = Cytotoxicity against mouse BA/F3 cells expressing tyrosine kinase at <10 uM after 48 hrs by resazurin reduction assay; type: cell-based; details: baf3, 48 h
Method in brief: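 15 Ba/F3 models, each proliferating through engineered expression of a specific tyrosine kinase. Compound incubated 48 h at concentrations below 10 µM, read by resazurin reduction. 9-point IC50 curves in three independent experiments.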

Jurkat [16] = assay: Cytotoxicity against human Jurkat cells by trypan blue assay; type: functional, cell-based
Method in brief: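 JURKAT cells exposed to compound; viability monitored by Trypan blue exclusion.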

SK-BR-3 [17] = assay: Cytotoxicity against human SKBR3 cells assessed as cell viability 1 to 400 uM after 72 hrs by MTS assay; type: functional, cell-based; method in brief: as §2
Canavalia ensiformis = assay: Inhibition of jack beans alpha-mannosidase
Jurkat [18] = assay: Induction of apoptosis in human Jurkat cells assessed as cell death at 100 uM after 24 hrs by annexin V-7AAD double staining based flow cytometric analysis; type: functional; method in brief: as §1
PBMC = assay: Induction of apoptosis in PBMC at 10 uM after 24 hrs by annexin-V and 7AAD double staining based flow cytometric analysis; type: cell-based

Compound: CCCCCCCC/C=C\CCCCCCCCOC[C@H]1NC[C@H](O)[C@@H]1O
Activity (Jurkat [1]): tde | IC50 (SK-BR-3 [2]; SK-BR-3, 72 h): 2 µM | Activity (SK-BR-3 [3]): Active | Activity (Jurkat [4]): 100% | Activity (Jurkat [5]): 60% | Activity (Jurkat [6]): 40% | Activity [7]: 60% | Activity [8]: 40% | Activity [9]: 20% | Activity (SK-BR-3 [10]): Active | Activity (SK-BR-3 [11]): Active | Activity (SK-BR-3 [12]): Active | Activity (SK-BR-3 [13]): Active | Activity (SK-BR-3 [14]): Active | Activity [15]: Non-toxic | IC50 (Jurkat [16]): 8 µM

Compound: CC/C=C\C/C=C\C/C=C\CCCCCCCCOC[C@H]1NC[C@H](O)[C@@H]1O
Activity (SK-BR-3 [2]): Active | Activity (SK-BR-3 [17]): Active | Inhibition activity (Canavalia ensiformis): inactive

Compound: CCCCCC/C=C\CCCCCCCCOC[C@H]1NC[C@H](O)[C@@H]1O
Activity (SK-BR-3 [2]): Active | Activity (SK-BR-3 [17]): Active | Inhibition activity (Canavalia ensiformis): inactive

Compound: CCCCCCCCCCOC[C@H]1NC[C@H](O)[C@@H]1O
Activity (SK-BR-3 [2]): Active | Activity (SK-BR-3 [17]): Active | Inhibition activity (Canavalia ensiformis): inactive

Compound: CCCCCCCCCCCCCCOC[C@H]1NC[C@H](O)[C@@H]1O
Inhibition activity (Canavalia ensiformis): inactive

Compound: OC[C@H]1NC[C@H](O)[C@@H]1O [IMINORIBITOL]
Activity (SK-BR-3 [17]): inactive | Activity (Jurkat [4]): inactive | Activity (Jurkat [16]): inactive | Activity (PBMC): Non-toxic

The next lines start with results.

Inhibition activity (Canavalia ensiformis): inactive
Compound: CCCCCCCOC[C@H]1NC[C@H](O)[C@@H]1O
Activity (SK-BR-3 [17]): inactive

Inhibition activity (Canavalia ensiformis): inactive
Compound: CCCCCCCCCCCCCCCCCCOC[C@H]1NC[C@H](O)[C@@H]1O
Activity (SK-BR-3 [2]): Active | Activity (SK-BR-3 [17]): Active

Inhibition activity (Canavalia ensiformis): inactive
Compound: CCCCC/C=C\C/C=C\CCCCCCCCOC[C@H]1NC[C@H](O)[C@@H]1O
Activity (SK-BR-3 [2]): Active | Activity (SK-BR-3 [17]): Active

Inhibition activity (Canavalia ensiformis): inactive
Compound: CCCCCOC[C@H]1NC[C@H](O)[C@@H]1O

Inhibition activity (Canavalia ensiformis): inactive
Compound: O[C@H]1[C@@H](O)CN[C@@H]1COCc1ccccc1
Activity (SK-BR-3 [17]): inactive

Inhibition activity (Canavalia ensiformis): inactive
Compound: C=CCCCOC[C@H]1NC[C@H](O)[C@@H]1O

Inhibition activity (Canavalia ensiformis): Active
Compound: O[C@H]1[C@@H](O)CN[C@@H]1COCc1ccc(-c2ccccc2)cc1
Activity (SK-BR-3 [17]): Active | Activity (Jurkat [18]): Active
